In ChEMBL document CHEMBL3244057, “Diazepines. 5. Synthesis and biological action of 6-phenyl-4H-pyrrolo[1,2-a][1,4]benzodiazepines” (J Med Chem, 1978):

What was measured:
[1] = test system: Mus musculus; experiment: Toxicity in po dosed ddY mouse assessed as motor incoordination by rotarod test; type: organism-based; conditions: in vivo
In short: (§1)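 Male ddY mice (18–24 g) were dosed orally with compound suspended in 5% arabic gum, six mice per dose. Three or four doses were chosen from 100, 30, 10, 3, 1, 0.3 and 0.1 mg/kg. ED50 was calculated by the Litchfield-Wilcoxon method. Muscle relaxation was scored on an inclined wooden board, and fighting was induced by electrofootshock.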

[2] = test system: Mus musculus; experiment: Induction of sedative activity in po dosed ddY mouse assessed as potentiation of thiopental-induced response; type: functional; in short: as §1
[3] = test system: Mus musculus; experiment: Anticonvulsant activity in po dosed ddY mouse assessed as reduction of pentylenetetrazole-induced seizure; type: functional; in short: as §1
[4] = test system: Mus musculus; experiment: Anticonvulsant activity in po dosed ddY mouse assessed as reduction of maximal electroshock-induced seizure; type: functional
[5] = test system: Mus musculus; experiment: Muscle relaxant activity in po dosed ddY mouse; type: functional; in short: as §1
[6] = test system: Mus musculus; experiment: Taming activity in po dosed electrofootshock-induced fighting ddY mouse; type: functional; in short: as §1
[7] = Acute toxicity in po dosed ddY mouse assessed as mortality measured for 2 weeks; type: organism-based; conditions: in vivo
In short: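 Male ddY mice (18–24 g) were dosed orally with compound suspended in 5% arabic gum. Groups of four received 1000 or 2000 mg/kg, and a group of eight received 3000 mg/kg. Deaths were recorded over a 2-week observation period.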

[8] = Ratio of compound ED50 to diazepam ED50 for toxicity in po dosed ddY mouse assessed as motor incoordination; type: organism-based; conditions: in vivo, read-out: Ratio ED50

SMILES	ED50 [1] [mg/kg]	ED50 [2] [mg/kg]	ED50 [3] [mg/kg]	ED50 [4] [mg/kg]	ED50 [5] [mg/kg]	ED50 [6] [mg/kg]	LD50 at 336 h [7] [mg/kg]	selectivity ratio [8]
Clc1ccc2c(c1)C(c1ccccc1)=NCc1cccn1-2	> 100	44	–	–	–	–	–	–
Clc1ccc2c(c1)C(c1ccccc1Cl)=NCc1cccn1-2	> 100	18	–	–	–	–	–	–
Fc1ccccc1C1=NCc2cccn2-c2ccc(Cl)cc21	> 100	5.2	100	> 100	> 100	39	–	–
Cc1ccc2n1-c1ccccc1C(c1ccccc1)=NC2	> 100	22	> 100	> 100	> 100	> 100	–	–
Cc1ccc2n1-c1ccc(Cl)cc1C(c1ccccc1)=NC2	> 100	46	100	> 100	> 100	> 100	–	–
Cc1ccc2n1-c1ccc([N+](=O)[O-])cc1C(c1ccccc1)=NC2	> 100	5.8	≥ 100	> 100	> 100	> 100	–	–
Cc1ccc2n1-c1ccc(Cl)cc1C(c1ccccc1Cl)=NC2	100	2.8	–	–	–	–	–	–
Cc1ccc2n1-c1ccc(Cl)cc1C(c1ccccc1F)=NC2	> 100	6.9	–	–	–	–	–	–
Cc1cc2n(c1C)-c1ccccc1C(c1ccccc1)=NC2	> 100	> 30	> 100	> 100	> 100	> 100	–	–
Cc1cc2n(c1C)-c1ccc(Cl)cc1C(c1ccccc1)=NC2	> 100	21	–	–	–	–	–	–
Cc1cc2n(c1C)-c1ccc(Cl)cc1C(c1ccccc1Cl)=NC2	40	2.6	–	–	–	–	–	–
Cc1cc2n(c1C)-c1ccc(Cl)cc1C(c1ccccc1F)=NC2	> 100	8	–	–	–	–	–	–
CCc1cc2n(c1C)-c1ccc(Cl)cc1C(c1ccccc1Cl)=NC2	16.2	0.6	–	–	–	–	–	–
CCc1cc2n(c1C)-c1ccc(Cl)cc1C(c1ccccc1F)=NC2	> 100	2.2	–	–	–	–	–	–
CCc1cc2n(c1C)-c1ccc(Cl)cc1C(c1c(F)cccc1F)=NC2	> 100	3	16.6	–	–	–	–	–
Cc1cc(C)n2c1CN=C(c1ccccc1Cl)c1cc(Cl)ccc1-2	15.5	0.34	1.4	–	–	–	930	2
Cc1cc(C)n2c1CN=C(c1ccccc1F)c1cc(Cl)ccc1-2	> 30	2.4	–	–	20.5	–	–	–
Cc1cc(C)n2c1CN=C(c1c(F)cccc1F)c1cc(Cl)ccc1-2	16.2	0.7	–	–	6.4	–	–	–
CN1C(=O)CN=C(c2ccccc2)c2cc(Cl)ccc21 [DIAZEPAM]	5.4	0.3	0.6	–	0.6	–	–	–
